Experimental findings from paper PMC9393086 (Thrombosis and Haemostasis, 2022) are described below.

The test system of experiment [1] is washed human platelets. Description: Light transmission platelet aggregation. It counts as cell-based. Conditions: for effect on platelet aggregation induced by 10 µM katacine: pretreatment 5 min, PRT-060318 1 µM, PP2 20 µM. In a few lines:
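Platelets came from citrated blood of healthy donors free of antiplatelet drugs for 14 days. They were washed from PRP with 0.2 µg/mL prostacyclin, resuspended in modified Tyrode's buffer pH 7.3 and rested 30 min at RT. Platelets (2 × 10^8/mL) were stirred at 1,200 rpm at 37°C and stimulated with test compound (1–30 µM). Pretreatment was 5 min at 37°C with PP2 20 µM, PRT-060318 1 µM, AYP1 10 µg/mL or 0.1% DMSO. Read-out was light transmission; three independent experiments, mean + SD.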

Experiment [2] has as its system Syk Y525/526. The experiment can be described thus: Phospho-specific immunoblot of platelet lysates, Syk. Conditions: katacine 10 µM, rhodocytin 100 nM; 5 min; 9 µM eptifibatide. It counts as cell-based, human. On the technique in general: Immunoblotting shows a protein as a band on a membrane.
Experiment [3] relates to CLEC-2. Description: Immunoprecipitation of CLEC-2 and 4G10 western blot. The format is cell-based, human. Conditions: katacine 10 µM, rhodocytin 100 nM. In a few lines:
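Platelets (4 × 10^8/mL, 9 µM eptifibatide) were stimulated 5 min at 37°C, stirring at 1,200 rpm, with test compound, rhodocytin or vehicle. Lysis was in NP-40 buffer with protease inhibitors and orthovanadate, pH 7.5. Lysates were precleared on Sepharose, then incubated 30 min with 2 µg anti-CLEC-2 antibody AYP1 and captured for 60 min. Immunoprecipitates were blotted with 4G10; signal was expressed as fold over vehicle.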

The subject of experiment [4] is FcR γ-chain. Description: FcR γ-chain phosphorylation, western blot of whole cell lysate. The format is cell-based, human. Conditions: katacine 10 µM, CRP 3 µg/mL.
For experiment [5], the system named is mouse washed platelets. The experiment can be described thus: Mouse platelet aggregation. It counts as cell-based. Particulars: katacine 10 µM; 2x10^8 platelets/mL.
Experiment [6] has as its target podoplanin–CLEC-2 interaction (Homo sapiens, UniProt Q9P126). Description: ALPHA screen podoplanin–CLEC-2 interaction assay. The format is binding. The gist of the method: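 Biotinylated human podoplanin–rabbit Fc (50 nM) plus human CLEC-2 extracellular domain (Ser55–Pro229)–6xHis (250 nM), both expressed in HEK293T and purified, incubated with test compound (vehicle 0.1% v/v DMSO) 30 min at 4°C. Then 40 µg/mL streptavidin donor beads, 30 min at RT in the dark, then 40 µg/mL nickel acceptor beads, 60 min at RT in the dark. ALPHA signal read; false positives excluded by TruHits counter-screen; IC50 from concentration series.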

For experiment [7], the system named is LAT Y200. Description: Phospho-specific immunoblot of platelet lysates, LAT. It counts as cell-based, human. Conditions: katacine 10 µM, rhodocytin 100 nM; 5 min; 9 µM eptifibatide.
The test system of experiment [8] is mouse platelet lysates. Description: Protein tyrosine phosphorylation in mouse platelet lysates. It counts as cell-based. Particulars: katacine 10 µM; 4x10^8 platelets/mL.

The IC50 is the concentration that inhibits the measured activity by half. Higher therefore signals a need for much substance.

Molecules are shown by their SMILES.

podoplanin–CLEC-2 interaction, sequence (Q9P126 55-229): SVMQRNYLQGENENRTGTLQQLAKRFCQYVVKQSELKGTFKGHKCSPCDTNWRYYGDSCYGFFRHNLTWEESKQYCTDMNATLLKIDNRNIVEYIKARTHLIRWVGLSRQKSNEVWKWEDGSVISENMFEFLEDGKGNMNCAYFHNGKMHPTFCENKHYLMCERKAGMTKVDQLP

Turning to `CC(C)(C)n1nc(-c2ccc(Cl)cc2)c2c(N)ncnc21` [PP2, reference compound], the “effect on platelet aggregation induced by 10 µM katacine” value in experiment [1] is “completely blocked”.
On the same count and under the same terms, the value for `Cc1cccc(Nc2nc(N[C@@H]3CCCC[C@@H]3N)ncc2C(N)=O)c1` [PRT-060318, reference compound] was “completely blocked”.
Consider `Oc1cc(O)c2c(c1)O[C@H](c1cc(O)c(O)c(O)c1)[C@H](O)[C@H]2c1c(O)cc(O)c2c1O[C@H](c1cc(O)c(O)c(O)c1)[C@H](O)[C@H]2c1c(O)cc(O)c2c1O[C@H](c1cc(O)c(O)c(O)c1)[C@H](O)C2` [katacine, Katacine], for which the “increase in phosphorylation of Syk Y525/526 relative to vehicle” value in experiment [2] is reported as 4.5 ± 0.9 fold. The “increase in phosphorylation levels of CLEC-2 relative to vehicle” value in experiment [3] turned out to be 6.6 ± 4.6 fold. The “phosphorylation of FcR γ-chain” value in experiment [4] is listed as “did not stimulate an increase”. The “platelet aggregation in mouse platelets” value in experiment [5] is recorded as “did not observe platelet aggregation”. The “platelet aggregation, concentration–response” value in experiment [1] (at 5 μM and below) is “no response”; in experiment [1] (at 10 and 30 μM), “maximal aggregation”. For the same molecule, the platelet aggregation in experiment [1] (katacine 10 µM, washed platelets 2 × 10^8/mL) is on record as 77.7 ± 9%. Moreover, inhibition in experiment [6] was half-maximal at 2700 nM (IC50). Also, the “increase in phosphorylation of LAT Y200 relative to vehicle” value in experiment [7] is 18.8 ± 5.9 fold. For the same molecule, the “protein tyrosine phosphorylation in mouse platelets” value in experiment [8] is “did not observe”.
For the molecule `O=C(O)c1cc(O)c2c(c1)[C@H]([C@H]1c3cc(C(=O)O)cc(O)c3C(=O)c3c(O[C@@H]4O[C@H](CO)[C@@H](O)[C@H](O)[C@H]4O)cccc31)c1cccc(O[C@@H]3O[C@H](CO)[C@@H](O)[C@H](O)[C@H]3O)c1C2=O` [sennoside A, Sennoside A], the “effect on platelet aggregation” value in experiment [1] (10 and 30 µM, data not shown) is recorded as “no effect”. In experiment [1] (10 and 30 µM, rhodocytin 100 nM, data not shown), the “effect on the platelet aggregation response to rhodocytin” value is listed as “no effect”. In experiment [6], this molecule came in with an IC50 of 1300 nM.
